Reference: ChEMBL document CHEMBL1149434 (J Med Chem, 2006)
Active and inactive are the calls of the source. The rule behind the calls is not given here.

Key:
[1] = test system: RAW264.7; assay: Ability to suppress the production of reactive oxygen intermediates by activated RAW 264.7 macrophages from BALB/c mice at 4 ug/ml; assay type: functional
Procedure, shortened: (§1)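 RAW 264.7 cells were grown in DMEM with 5% FCS and LPS-activated (1 µg/mL, 24 h). Cells (5 × 10^5 in 0.5 mL) were incubated 24 h with cannabinoids dissolved in ethanol and diluted in Hanks. Luminol and zymosan were then added and chemiluminescence was read immediately. Mean ± SD of three pooled experiments.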

[2] = test system: Peritoneal macrophage cell; assay: Ability to suppress […] production by LPS-activated peritoneal macrophages form C57BL/6 mice at 4 ug/ml; assay type: functional, cell-based; details: Mus musculus
Procedure, shortened: (§2)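 Elicited peritoneal macrophages were prepared as for TNF. They were exposed to ethanol-dissolved cannabinoids diluted in DMEM, plus LPS 1 µg/mL, for 24 h. Nitrite in 100 µL supernatant was mixed with an equal volume of Griess reagent for 10 min at room temperature and read at 550 nm. Values came from a nitrite standard curve. Mean ± SD of three pooled experiments.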

[3] = test system: Peritoneal macrophage cell; assay: Ability to suppress […] production by LPS-activated peritoneal macrophages form C57BL/6 mice at 8 ug/ml; assay type: functional, cell-based; details: Mus musculus; procedure, shortened: as §2
[4] = test system: Peritoneal macrophage cell; assay: Ability to suppress TNFalpha production by LPS-activated peritoneal macrophages form C57BL/6 mice at 4 ug/ml; assay type: functional, cell-based; details: Mus musculus
[5] = molecular target: Cannabinoid receptor 1 (Rattus norvegicus, UniProt P20272); assay: Displacement of [3H]HU243 from CB1 receptor in Sabra rat brain
[6] = test system: Peritoneal macrophage cell; assay: Ability to suppress […] production by LPS-activated peritoneal macrophages form C57BL/6 mice at 1 ug/ml; assay type: functional, cell-based; details: Mus musculus; procedure, shortened: as §2
[7] = test system: RAW264.7; assay: Ability to suppress the production of reactive oxygen intermediates by activated RAW 264.7 macrophages from BALB/c mice at 8 ug/ml; assay type: functional, Mus musculus; procedure, shortened: as §1
[8] = test system: Peritoneal macrophage cell; assay: Ability to suppress TNFalpha production by LPS-activated peritoneal macrophages form C57BL/6 mice at 8 ug/ml; assay type: functional

Chain of Cannabinoid receptor 1 (P20272 whole entry): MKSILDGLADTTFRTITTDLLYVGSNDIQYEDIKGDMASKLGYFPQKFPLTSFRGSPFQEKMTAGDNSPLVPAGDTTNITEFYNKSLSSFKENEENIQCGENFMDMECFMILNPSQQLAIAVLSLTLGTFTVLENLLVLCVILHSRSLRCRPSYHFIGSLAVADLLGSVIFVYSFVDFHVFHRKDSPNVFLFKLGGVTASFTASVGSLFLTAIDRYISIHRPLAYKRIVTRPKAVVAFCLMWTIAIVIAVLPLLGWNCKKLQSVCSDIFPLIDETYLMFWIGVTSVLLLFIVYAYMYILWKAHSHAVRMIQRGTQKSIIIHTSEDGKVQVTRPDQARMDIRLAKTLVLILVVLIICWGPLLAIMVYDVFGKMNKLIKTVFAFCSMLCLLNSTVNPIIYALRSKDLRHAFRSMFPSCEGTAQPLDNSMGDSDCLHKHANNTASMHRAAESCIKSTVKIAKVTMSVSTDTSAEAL

## CCCCCc1cc(O)c(C2C=C(C)CC[C@H]2C(C)C)c(O)c1 (some centres not stated)
[1]; Mus musculus
  Activity: Active
[2]
  Activity: Active
[3]
  Activity: Active
[4]
  Activity: Active
[5]
  Ki: > 1000 nM

## CCCCCc1cc(O)c(C2CC(C)CC[C@H]2C(C)C)c(O)c1 (some centres not stated)
[1]; Mus musculus
  Activity: Active
[2]
  Activity: Active
[3]
  Activity: Active
[6]
  Activity: Active
[4]
  Activity: Active
[5]
  Ki: 145 nM

## CCCCCCC(C)(C)c1cc(O)c(C2CC(C)CC[C@H]2C(C)C)c(O)c1 (some centres not stated)
[7]
  Activity: 25%
[8]; Mus musculus
  Activity: inactive
[5]
  Ki: 17 nM

## CCCCCCC(C)(C)c1cc(O)c(C2C=C(C)CC[C@H]2C(C)C)c(O)c1 (some centres not stated)
[1]; Mus musculus
  Activity: inactive
[7]; Mus musculus
  Activity: inactive
[8]; Mus musculus
  Activity: inactive
[5]
  Ki: 124 nM

## C=C(C)[C@@H]1CCC(C)=CC1c1c(O)cc(C(C)(C)CCCCCC)cc1O (some centres not stated)
[1]; Mus musculus
  Activity: Active
[7]
  Activity: 60%
[2]
  Activity: Active
[3]
  Activity: Active
[4]
  Activity: Active
[8]
  Activity: 73%
[5]
  Ki: > 10000 nM

## C=C(C)[C@@H]1CCC(C)=C[C@H]1c1c(O)cc(CCCCC)cc1O [CANNABIDIOL]
[1]
  Activity: 12%
[7]; Mus musculus
  Activity: Active
[2]
  Activity: Active
[3]
  Activity: Active
[8]; Mus musculus
  Activity: Active

## C=C(C)[C@@H]1CCC(C)CC1c1c(O)cc(CCCCC)cc1O (some centres not stated)
[2]
  Activity: Active
[3]
  Activity: Active
